# Hits are enriched below; roughly 2.5% of the tested compounds scored in any of these assays.
# KLK7 zymogen act: proKLK7 (human) activation, primary screen. purified proKLK7, EDANS-DABCYL substrate fluorescence; 100% is mature enzyme control, 0% vehicle. activation, % at 7 µM. hit rate 0.9% among 370,000;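 active = activation above the mean of all tested compounds plus 3 SD, computed per campaign excluding outliers beyond control limits, cut at about 13% in these data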
# Target sequence (P49862 whole entry, looked up): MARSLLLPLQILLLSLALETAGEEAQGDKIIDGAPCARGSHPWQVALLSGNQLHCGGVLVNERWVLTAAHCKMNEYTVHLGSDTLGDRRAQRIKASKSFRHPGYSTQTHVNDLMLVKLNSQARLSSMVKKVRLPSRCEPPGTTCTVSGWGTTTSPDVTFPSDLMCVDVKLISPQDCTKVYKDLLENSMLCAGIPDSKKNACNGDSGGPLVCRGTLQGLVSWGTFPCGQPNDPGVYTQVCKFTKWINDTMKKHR
# NR2E3 ag-1: human photoreceptor-specific nuclear receptor agonism. Q9Y5X4. hit rate 0.35% among 360,000. inhibition of corepressor binding, % at 3.98 µM. AID 602229. CHO-S Gal4-NCOR/VP16-NR2E3 two-hybrid, luciferase;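 active = inhibition above the mean of all tested compounds plus 3 SD, cut at about 70% in these data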;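 note: higher means lower luciferase signal from less NR2E3 corepressor binding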
# Target sequence (Q9Y5X4 whole entry, looked up, the tested form may be a part): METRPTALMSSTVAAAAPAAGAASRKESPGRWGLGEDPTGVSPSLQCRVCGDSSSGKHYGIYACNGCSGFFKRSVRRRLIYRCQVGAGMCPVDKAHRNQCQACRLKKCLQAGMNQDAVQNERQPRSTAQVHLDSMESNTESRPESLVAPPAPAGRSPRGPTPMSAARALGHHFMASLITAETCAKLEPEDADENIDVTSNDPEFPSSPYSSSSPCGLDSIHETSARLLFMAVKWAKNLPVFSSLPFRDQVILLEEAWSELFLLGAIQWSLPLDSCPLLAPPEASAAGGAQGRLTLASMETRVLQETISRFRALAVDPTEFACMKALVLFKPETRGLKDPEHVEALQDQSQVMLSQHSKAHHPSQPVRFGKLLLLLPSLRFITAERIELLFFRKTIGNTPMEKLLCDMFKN
# NR2E3 ag-2: NR2E3 (human) agonism; hit rate 0.12% among 320,000; GST-NR2E3/biotin-RetCOR TR-FRET, 1536-well; inhibition of corepressor binding, % at 4.78 µM;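 active = percent inhibition above the cutoff of mean plus 3 SD of all tested compounds, set per screening campaign, cut at about 20% in these data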
#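 Material: NR2E3–RetCOR corepressor complex / Amount: 1.35 nM GST-NR2E3 / Medium: Tris pH 7.5 / Compound: single nominal compound dose of 4.8 µM / Incubation: 5 h at 4 °C / Technique: TR-FRET, Eu(K)-anti-GST donor, streptavidin-D2 acceptor, ex 340, em 617/671 nm / Read-out basis: percent loss of FRET ratio relative to control wells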
# JMJD2C inh: inhibitors of human GASC-1 (JMJD2C) demethylase. GST-JMJD2C(1-420) H3K9me3 demethylation, DELFIA europium. inhibition, % at 2.35 µM. hit rate 0.069% among 330,000. AID 2099;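 active = more than half of a compound's replicate wells show inhibition beyond 50%, single wells judged on their own value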;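 note: signal counts dimethyl H3K9 product captured on neutravidin plate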
# ADAM10 inh: ADAM10 inhibition, QFRET primary screen | recombinant ADAM10, EDANS/DABCYL FRET peptide cleavage, 3 h | inhibition, % at 7 µM | AID 720582 | O14672 | hit rate 0.62% among 370,000;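 active = inhibition above a per-campaign cutoff equal to the mean of compounds falling between control-based bounds plus 3 SD, cut at about 20% in these data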
# ADAM17 inh: inhibitors of human ADAM17; P78536; recombinant ADAM17, EDANS/DABCYL FRET peptide cleavage; inhibition, % at 6.95 µM; hit rate 0.83% among 370,000;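 active = inhibition above the mean of compounds lying between control limits plus 3 SD, set per campaign, cut at about 8.5% in these data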
# ADAM10 confirm: confirmation of inhibitors of human ADAM10 | shares compounds with ADAM10 inh | ADAM10 QFRET peptide cleavage, EDANS fluorescence | inhibition, % at 6.95 µM | hit rate 1% among 2,100;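 active = inhibition above about 20% chosen separately for each screening run, limit read from the data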
# ADAM17 counter: ADAM17 inhibition, counter-screen for ADAM10 exosite hits; shares compounds with ADAM10 inh; ADAM17 QFRET peptide cleavage, EDANS fluorescence; inhibition, % at 6.95 µM; hit rate 0.5% among 2,100; AID 743214;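 active = mean triplicate inhibition above the solvent-only control wells' mean plus 3 SD, cut at about 12% in these data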
# ADAM10 ctr: counter-screen for ADAM17 exosite inhibitors: inhibitors of human ADAM10 | recombinant ADAM10, EDANS/DABCYL FRET peptide cleavage, 3 h | shares compounds with ADAM17 inh | hit rate 47% among 2,900 | inhibition, % at 6.95 µM;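 active = mean inhibition over the triplicate runs exceeds the activity threshold set in the earlier primary screen, cut at about 20% in these data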
# ADAM17 confirm: human ADAM17 inhibition, confirmation | shares compounds with ADAM17 inh | recombinant ADAM17, EDANS/DABCYL QFRET peptide cleavage | inhibition, % at 6.95 µM | hit rate 65% among 2,900 | AID 743257;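 active = mean inhibition across replicates above the hit cutoff set in the primary screen, cut at about 8.5% in these data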
# Hits are given with their value; i = inactive; nt = no result shown.
SMILES,KLK7 zymogen act,NR2E3 ag-1,NR2E3 ag-2,JMJD2C inh,ADAM10 inh,ADAM17 inh,ADAM10 confirm,ADAM17 counter,ADAM10 ctr,ADAM17 confirm
COc1ccc(C(O)c2nc(-c3ccc4ccccc4c3)cs2)cc1 (stereo not drawn),i,i,nt,nt,41.9,19.5,i,i,20.6,13.8
COc1ccc(NC(=O)c2ccc(Cl)c(NC(=O)c3ccncc3)c2)cc1,nt,nt,i,i,nt,nt,nt,nt,nt,nt
COc1cc(CN2CCN(C(=O)c3cccc4ccccc34)CC2)cc(OC)c1O,i,i,i,i,i,i,nt,nt,nt,nt
CC(C)(C)c1ccc2c(c1)OC(C(=O)N/N=C\c1ccccn1)CO2 (stereo not drawn),i,i,i,i,20.5,11.8,i,i,i,i
O=C(N[C@H](Cc1ccccc1)C(=O)NC1CCCCC1)[C@H]1O[C@@H](n2ccc(=O)[nH]c2=O)[C@H](O)[C@@H]1O,i,nt,nt,nt,i,i,nt,nt,nt,nt
CC(C)(C)OC(=O)N1CCCC(C(=O)Nc2cccc(C(=O)NCCCCc3ccccc3)c2)C1 (stereo not drawn),i,i,nt,nt,21.6,12.9,i,i,i,12.3
C=CCC[C@@H](Cc1ccc(F)cc1)C(=O)OC[C@@H](Cc1c[nH]c2ccccc12)NC(=O)[C@H](CC=C)CC(=O)N(CCO)Cc1ccccc1,i,i,nt,i,40.2,16.9,i,i,68.7,25.9
O=C(NC1CCCC1)C(c1ccccc1)n1c(-c2cccc3ccccc23)nc2ccccc21 (stereo not drawn),i,nt,nt,nt,i,i,nt,nt,nt,nt
CC(=O)Nc1ccc(NC(=O)COc2ccc(S(=O)(=O)N3CCCC3)cc2)cc1,i,i,i,i,i,i,nt,nt,nt,nt
O=C(O)c1ccccc1NSc1ccccc1[N+](=O)[O-],i,i,i,i,i,i,nt,nt,nt,nt
NC(=O)CC(NC(=O)c1ccc(Br)cc1)c1ccc(N2CCCCCCC2)c([N+](=O)[O-])c1 (stereo not drawn),i,i,i,i,22.6,10.5,i,i,22.0,12.2
C=CCOC(=O)N[C@H](c1cccc(OC)c1)[C@H](C)/C=C/CC(=O)OC,i,nt,nt,nt,i,i,nt,nt,nt,nt
Cc1ccc(C2CCC3(CCC(=O)N3CCOC(=O)Nc3cccc(C#N)c3)CC2)cc1 (stereo not drawn),i,nt,nt,nt,i,i,nt,nt,nt,nt
O=C(CSc1nnc(-c2cccs2)n1Cc1ccco1)Nc1ccc(Oc2ccccc2)cc1,i,nt,nt,nt,21.2,8.7,i,i,27.7,13.5
C=CCC[C@H](Cc1ccc(F)cc1)C(=O)OC[C@@H](Cc1c[nH]c2ccccc12)NC(=O)[C@H](CC=C)CC(=O)N(CCO)Cc1ccccc1,i,i,nt,i,42.7,25.3,i,i,61.2,34.8
FC(F)(F)c1cccc(NC(=S)NCC2COc3ccccc3O2)c1 (stereo not drawn),i,i,i,i,28.4,9.2,i,i,43.6,18.1
Cc1nn(-c2ccccc2)c(N)c1N=Nc1ccccc1,i,i,i,i,i,i,nt,nt,nt,nt
CC(C)(C)NC(=O)C(c1ccncc1)N(Cc1ccc(F)cc1)C(=O)c1ccc(-c2ccccc2)[nH]1 (stereo not drawn),i,i,i,i,i,i,nt,nt,nt,nt
CCN(CC)S(=O)(=O)c1ccc(NC(=O)COC(=O)CCc2cc(OC)c(OC)c(OC)c2)cc1,i,i,i,i,28.1,11.4,i,i,i,i
CC1=C(C(=O)Nc2ccc([N+](=O)[O-])cc2)C(c2cccc(C(F)(F)F)c2)NC(=S)N1c1ccccc1 (stereo not drawn),i,i,i,i,34.5,17.7,i,i,59.2,31.7
CCOC(=O)C1(Cc2ccccc2)CCN(Cc2ccccc2OC)CC1,i,nt,nt,nt,i,i,nt,nt,nt,nt
Cc1ccc(NC(=O)COC(=O)C2=NN(c3ccccc3)C(=O)CC2)c(Br)c1,i,i,i,i,i,i,nt,nt,nt,nt
COc1cc(C2C(C#N)=C(N)Oc3c2c(-c2ccccc2)nn3-c2ccccc2)cc(OC)c1OC (stereo not drawn),i,i,i,i,i,i,nt,nt,nt,nt
CCOC(=O)c1c(C)[nH]c(C)c1S(=O)(=O)N1CCN(c2cccc(C)c2)C(C)C1 (stereo not drawn),i,i,i,i,20.2,9.1,i,i,i,i
CCCN(CC(=O)Nc1cccc(Br)c1)CC(=O)Nc1ccc(F)c(F)c1F,i,i,i,i,32.1,21.5,i,i,29.0,15.5
SMILES,KLK7 zymogen act,NR2E3 ag-1,NR2E3 ag-2,JMJD2C inh,ADAM10 inh,ADAM17 inh,ADAM10 confirm,ADAM17 counter,ADAM10 ctr,ADAM17 confirm
C=CCC1C=C(C)CC(CC=C)N1 (stereo not drawn),i,i,i,i,i,i,nt,nt,nt,nt
Cc1ccc(NC(=O)CSc2nn(-c3ccccc3)c(=S)s2)cc1S(=O)(=O)N(C)C,i,i,i,i,22.0,9.0,i,i,32.8,18.6
COc1ccc(NS(=O)(=O)c2ccc(NC(=S)NC(=O)C(C)C)cc2)cc1,i,i,i,i,30.2,12.0,i,i,i,9.1
CCc1ccc(NC(=O)C(C)OC(=O)c2ccc(NS(=O)(=O)c3ccc(C)c([N+](=O)[O-])c3)cc2)cc1 (stereo not drawn),i,i,i,i,28.7,11.8,i,i,27.2,17.5
C=CC[C@H](CC(=O)N(CCO)Cc1ccccc1)C(=O)N[C@@H](COC(=O)[C@@H](CC=C)Cc1ccc(F)cc1)Cc1c[nH]c2ccccc12,i,i,nt,i,37.2,13.5,i,i,45.3,25.1
CCCCCCCCN1C(=O)[C@H](CC(=O)NCCC(C)C)C[C@@]2(C(=O)OCC)CCC=C12,i,nt,nt,nt,i,i,nt,nt,nt,nt
Cc1cccc(NC(=O)CCS(=O)(=O)c2ccccc2)c1C,i,nt,nt,nt,i,i,nt,nt,nt,nt
COc1ccccc1-n1c(SCC(=O)Nc2ccc(Br)cc2)nc(O)cc1=O,i,i,i,i,27.7,8.7,i,i,i,i
Cn1nc(C(C)(C)C)cc1C(=O)N1CCCCC1c1cc(C(=O)Nc2cccc3c2CCCC3)no1 (stereo not drawn),i,i,nt,nt,21.4,12.2,i,i,i,9.2
CN(C)C(=O)C[C@H]1CC[C@H]2[C@H](COc3ccc(NC(=O)C4CC4)cc3C(=O)N2C)O1,i,nt,nt,nt,i,i,nt,nt,nt,nt
